Diaphorase act = diaphorase activation or chemical reduction counter-screen. Diaphorase/resazurin coupled assay, resorufin fluorescence, 16 min; active compounds read high; 1 = vehicle wells, 0 = NADH-free wells. activation factor at 20 µM. 190,000 compounds, 0.005% hits;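 active means diaphorase activity raised at least twofold by the compound at 20 µM; inactive means activation factor below 2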
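Assay system: bacterial diaphorase enzyme (C. kluyveri) / Input: enzyme 0.07 U/mL final / Medium: 50 mM HEPES pH 7.4 with 4.542 mM MgCl2, 0.005% Tween 20 / Doses: single compound dose of 20 µM, 1% DMSO final / Incubation: 16 min enzyme reaction, ambient temperature / Signal: fluorescence, excitation 544 nm and emission 590 nm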
WT yeast gro inh = growth inhibition of WT yeast, mitochondrial fusion screen | AID 1362 | mitochondrial fusion phenotypic screen, WT strain | inhibition, % at 10 µM | 190,000 compounds, 2.1% hits; in the data active means inhibition above about 58%; tested in S. cerevisiae
PMI activator = phosphomannose isomerase (human) activation; P34949; activation factor at 20 µM; purified human PMI, coupled resazurin fluorescence, 20 min; active compounds read high; 1 = vehicle control, 0 substrate-free wells; AID 1214; 190,000 compounds, 0.005% hits;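 active means activation factor of 2 or more at 20 µM, relative to plate controls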
Target sequence (P34949 whole entry, looked up): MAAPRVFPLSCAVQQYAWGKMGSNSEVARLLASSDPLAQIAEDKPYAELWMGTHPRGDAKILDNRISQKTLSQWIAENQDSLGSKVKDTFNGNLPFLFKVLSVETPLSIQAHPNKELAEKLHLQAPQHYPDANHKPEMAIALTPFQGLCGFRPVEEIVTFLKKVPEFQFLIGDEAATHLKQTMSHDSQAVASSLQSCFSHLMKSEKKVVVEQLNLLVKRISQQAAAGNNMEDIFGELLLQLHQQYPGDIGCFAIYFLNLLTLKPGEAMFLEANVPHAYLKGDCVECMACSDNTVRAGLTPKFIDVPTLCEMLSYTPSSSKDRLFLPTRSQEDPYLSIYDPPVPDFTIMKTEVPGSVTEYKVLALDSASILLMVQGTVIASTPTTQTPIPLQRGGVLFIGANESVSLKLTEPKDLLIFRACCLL
Lmaj promast = reduces viability of Leishmania major promastigotes. inhibition, % at 10 µM. 200,000 compounds, 9% hits. resazurin fluorescence viability. AID 1063; in the data active means inhibition above about 50%;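 further: promastigotes grown with compound for 44 hours at 28 °C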
PMI act hi M6P = PMI (human) activation, high substrate; P34949; coupled PMI enzyme assay, resazurin fluorescence, 20 min; active compounds read high; 1 = untreated enzyme, 0 = substrate-free blank; activation factor at 20 µM; 190,000 compounds, 0.34% hits; AID 1216;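 active means activation factor of 2 or more at 20 µM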
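Material: human phosphomannose isomerase with PGI, G6PDH, diaphorase coupling enzymes. Quantity: 15 ng/mL PMI. Medium: HEPES pH 7.4 buffer with MgCl2 and Tween-20. Reagent: Near-saturating mannose-6-phosphate, 1.0 mM. Compound: 20 µM single dose. Times: enzyme reaction with compound 20 min at room temperature. Detection: resorufin fluorescence at Ex 544/Em 590 nm.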
* marks the source's active call; other numbers are inactive results; / = not tested or not shown; ! = a repeat was not active. Hits are enriched below; roughly 10% of the tested compounds scored in any of these assays.

SMILES | Diaphorase act | WT yeast gro inh | PMI activator | Lmaj promast | PMI act hi M6P
Nc1nc(N2CCCCC2)nc2ccccc12 | 0.9 | 4.8 | 1.1 | 37.5 | 1
COc1ccc(N2CC(C(=O)N/N=C/c3cc([N+](=O)[O-])ccc3O)CC2=O)cc1 (centres undefined) | 0.5 | -21.8 | 0.8 | -4.0 | 1.1
O=C(N/N=C/c1ccsc1)c1cc(-c2cccs2)nc2ccccc12 | 0.9 | 10.8 | 0.9 | 20.0 | 0.9
Cc1cccc(CCNC(=O)C2CCN(S(=O)(=O)c3c(C)noc3C)CC2)c1 | 0.9 | 8.2 | 1 | 100.0* | 1.1
Cc1ccc(OCC(=O)c2ccc(Cl)s2)c([N+](=O)[O-])n1 | 0.5 | -10.7 | 0.7 | -5.7 | 0.4
c1ccc(-c2ccccc2OCCCCN2CCCCCC2)cc1 | 0.9 | 26.9 | 0.9 | 99.1* | 0.8
O=[N+]([O-])c1cc(-c2n[nH]c(-c3ccccc3)n2)cc([N+](=O)[O-])c1 | 1 | 22.6 | 1 | 97.8* | 1
COc1cccc(N2CCN(c3ncnc4c3[nH]c3ccc(F)cc34)CC2C)c1 (centres undefined) | 0.8 | 79.1* | 0.8 | 100.4* | 0.9
c1ccc(-n2ncc3c(NCCN4CCCCC4)ncnc32)cc1 | 1 | -14.0 | 1.1 | 97.9* | 1.1
COC(=O)C(C#N)c1nc2ccccc2nc1N1CCN(Cc2ccc3c(c2)OCO3)CC1 (centres undefined) | 1 | / | 1 | / | 1.2
CC(C)n1nc(C(=O)Nc2nc3ccccc3[nH]2)c2ccccc2c1=O | 0.7 | 21.2 | 0.9 | 49.8 | 0.9
Cc1cc(-c2nnc3n2CCCCC3)c(C)n1-c1ccccc1 | 1 | -3.8 | 1.1 | -3.9 | 1.1
CCOC(=O)c1cnc(SC)nc1Nc1cccc(F)c1 | 0.8 | -4.9 | 1 | 9.1 | 0.9
CCOC(=O)C1(Cc2ccccc2Cl)CCN(C(=O)CCn2ccnc2C)CC1 | 1 | 4.7 | 1 | 99.7* | 1
COc1cc([N+](=O)[O-])ccc1NC(=O)CCCOc1cc(C)ccc1C | 0.8 | 20.2 | 0.8 | -2.3 | 0.9
COc1ccc(C(=O)c2coc3ccc(O)c(CN4CCCC4)c23)cc1 | 0.9 | -3.9 | 1.1 | 7.2 | 1.1
O=C(Cc1ccc([N+](=O)[O-])cc1)N1CCCc2ccccc21 | 0.9 | 17.6 | 1 | 13.0 | 1
CC(=O)Nc1ccc2nc(NC(=O)COc3ccccc3C)sc2c1 | 1 | 8.6 | 1 | 8.9 | 1
O=C(CN1CCCc2ccccc21)NC(=O)NCc1ccco1 | 0.9 | 2.2 | 1.1 | 10.6 | 1.3
O=C(Cn1cc(S(=O)(=O)N2CCN(c3ccccc3F)CC2)c2ccccc2c1=O)NCCCN1CCCCCC1 | 1.2 | -8.4 | 1 | 3.2 | 1.1
CCc1cc(/C(Cc2ccccn2)=N\Nc2ccccc2)c(O)cc1O | 0.8 | 1.6 | 1.6 | 59.5* | 2.1*
COc1cc(OC)cc(-c2nc3ccccc3c(=O)n2OC(=O)c2ccc(Br)cc2)c1 | 0.9 | -6.8 | 0.9 | 50.2* | 1.1
CC1=N/C(=C/c2cccnc2)C(=O)O1 | 0.8 | -18.5 | 1 | 0.3 | 1
CC1=NN(C(N)=S)C(=O)C1N=Nc1ccccc1 (centres undefined) | 1 | 70.0* | 1.2 | 20.5 | 1.1
C/C(=N\Nc1ccccn1)c1ccc(S(=O)(=O)NCc2ccco2)cc1 | 0.7 | 16.2 | 1.1 | 7.4 | 0.8
SMILES | Diaphorase act | WT yeast gro inh | PMI activator | Lmaj promast | PMI act hi M6P
C=CCC(c1ccccc1F)N(CCN1CCOCC1)C(=O)Nc1cccc(Cl)c1 (centres undefined) | 0.8 | 9.4 | 0.9 | 93.2* | 1
O=C(NC1CCCCC1)c1ccccc1NC(=O)C1CC1 | 1.1 | -14.1 | 1.1 | -4.5 | 1.1
c1ccc(-c2nnc(OCCN3CCOCC3)c3ccccc23)cc1 | 1.1 | -7.7 | 1 | 83.2* | 1.1
CNCc1ccccc1Sc1ccc(OC)cc1 | 0.9 | -3.7 | 0.9 | 9.1 | 0.9
COc1cc(CN2CCC(C(=O)N3CCN(c4ccccc4F)CC3)CC2)cc(OC)c1OC | 0.8 | -6.2 | 0.9 | 83.1* | 0.9
CC(C)OC(=O)CC1C(=O)NCCN1C(=S)NC(=O)c1cccs1 (centres undefined) | 0.7 | 12.6 | 0.8 | 9.2 | 0.9
OCC1(Cc2ccccc2Cl)CCN(C/C=C/c2ccccc2)CC1 | 0.8 | 35.1 | 0.8 | 88.3* | 0.9
COCCCNCCOc1ccc(C)cc1[N+](=O)[O-] | 0.9 | -0.3 | 1 | 89.5* | 1
O=c1ccc(-c2nc3ccccc3n2Cc2ccccc2Cl)c[nH]1 | 0.6 | 29.0 | 0.8 | 0.5 | 0.8
CCCCC(=O)NC(c1ccc(OC)c(OC)c1)c1c(O)ccc2ccccc12 (centres undefined) | 0.8 | -6.9 | 0.8 | 100.0* | 0.8
CCOc1ccc(CN2CCN(Cc3[nH]c4ccccc4c3C)CC2CCO)cc1 (centres undefined) | / | 8.2 | / | 77.2* | /
CN(CC(=O)Nc1ccc(C(N)=O)cc1)CC(=O)Nc1ccccc1Cl | 0.9 | 0.7 | 1 | 50.8* | 1
COc1ccc(/C=N/NC(=O)OC(C)(C)C)cc1OC | 0.9 | -9.7 | 0.8 | -6.0 | 0.8
O=C(CSc1nnnn1C1CCCCC1)N1CCc2ccccc21 | 0.9 | 9.6 | 0.9 | -3.2 | 1
O=c1c(Cl)c(NCc2ccccc2)cnn1C12CC3CC(CC(C3)C1)C2 | 1 | -13.2 | 0.9 | 92.6* | 1
Cc1ccccc1N(CC(=O)N/N=C/c1ccc(N(C)C)cc1)C(=O)c1ccccc1 | 0.8 | 0.9 | 0.8 | 98.6* | 0.9
CCNC(=O)CN(C1CCCCC1)S(C)(=O)=O | 0.8 | 0.2 | 1 | 42.7 | 1
COc1ccc(N=C(C)C2=C(O)c3ccccc3C2=O)cc1 | 0.8 | -7.0 | 1 | 56.2* | 0.9
CCN1CCN(CCOc2cccc(Cl)c2Cl)CC1 | 1 | -0.1 | 1 | 85.8* | 1.1
O=C(NC1CC1)C1CCN(C2CCN(C(=O)CC3=CCCCC3)CC2)CC1 | 1.1 | -4.1 | 1 | 75.0* | 1
COC(=O)c1cc(NC(=O)Nc2cccc(Cl)c2)ccc1Cl | 0.9 | -15.4 | 0.9 | 71.4* | 1
CCOc1ccc(N2C(=O)/C(=C\c3ccc(O)c(OC)c3)S(=O)(=O)C2c2cccc([N+](=O)[O-])c2)cc1 (centres undefined) | 0.9 | 14.1 | 1.1 | 21.6 | 1.1
COc1ccc(CN(C(=S)Nc2ccccc2)C2CC(=O)N(c3ccccc3)C2=O)cc1 (centres undefined) | 0.8 | -11.6 | 0.9 | 24.6 | 0.9
CCCCOc1ccc(CN2CCC(O)CC2)cc1 | 0.9 | 13.8 | 0.9 | 90.7* | 0.9
O=C(CCl)NCc1cc(-c2ccc(Cl)cc2)no1 | 1 | -18.6 | 1.1 | 71.3* | 1
CC(Sc1nnc(NCc2ccccc2)s1)C(=O)Nc1ccc2c(c1)C(=O)c1ccccc1C2=O (centres undefined) | 0.6 | 20.7 | 1.2 | -2.3 | 1.6
